From the EternaBench riboswitch data

Test system: MS2 coat protein
Assay: apparent Kd, MS2 coat protein; higher = weaker binding; RNA-MaP array; FMN 200 µM where present
Method in brief: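 Binding was read on Illumina sequencing-chip clusters where stalled E. coli RNA polymerase had transcribed each design. A titration of SNAP-549-labelled MS2 coat protein began at 0.7 or 1.5 nM and doubled to 3 µM, once without ligand and once with constant ligand, in 100 mM Tris-HCl pH 7.5, 80 mM KCl, 4 mM MgCl2, BSA, DTT, yeast tRNA and Tween-20. The apparent Kd is the median of filtered per-cluster binding-curve fits, based on green signal normalised to red-channel RNA signal and control-cluster median Fmax.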

[1] = designed as: OFF switch for flavin mononucleotide, no ligand
[2] = ligand present: flavin mononucleotide, designed as: OFF switch for flavin mononucleotide
[3] = designed as: ON switch for flavin mononucleotide, no ligand
[4] = ligand present: flavin mononucleotide, designed as: ON switch for flavin mononucleotide

Sequence: CCGGCUUAGUAGGAUAUAGGAGUCGAUAGACACCUAGAAGGACUAACAUGAGGAUCACCCAUGUGUCCUACCGG
- apparent Kd [1]: 14.3 nM
- apparent Kd [2]: 29.3 nM

Sequence: CCGGUGUCAGGAUAUACGCCAACCACUGAAAAGGUAUGGGCGUAGAAGGGACAUGAGGAUCACCCAUGUCAGUC
- apparent Kd [1]: 22.8 nM
- apparent Kd [2]: 36.3 nM

Sequence: CCGUUACAUGAGGAUCACCCAUGUGAGGAUAUCGGGAUGACUGGCAGCGUGCGGGACUCGAGAAGGCACUGGGC
- apparent Kd [1]: 46.1 nM
- apparent Kd [2]: 41.5 nM

Sequence: CCGUUGAUAGGACAGGAUAUGACUGUCGUCACAUGAGGAUCACCCAUGUCCCGGCAAUGCCACCGUUAGAAGGGUCCCGUCUCGG
- apparent Kd [3]: 18.8 nM
- apparent Kd [4]: 19.2 nM

Sequence: CCUAAGGACACAGGAUAUAGCGUGGUGGCUGGGCUCCAACGGCGAGUGGCGCUAGAAGGGUGACCACAUGAGGAUCACCCAUGU
- apparent Kd [3]: 537 nM
- apparent Kd [4]: 214 nM

Sequence: CCUAAGGAGGUAGGAUAUAGUGUGGUGGCCGGGCUCCCACGGCGAGCGGCACUAGAAGGAUCGCUACAUGAGGAUCACCCAUGU
- apparent Kd [3]: 10.2 nM
- apparent Kd [4]: 9.71 nM

Sequence: CCUCAGUAAGGAUAUCAGCUUAGUAGGUUGGUAAUGAGAGCUGAGAAGGUACAUGAGGAUCACCCAUGUUAGUU
- apparent Kd [1]: 26.1 nM
- apparent Kd [2]: 80.8 nM

Sequence: CCUCCACAUGAGGAUCACCCAUGUCACACUCCGUCAGGAUAUAGCCUGCAUCCGCUGUGGCUAGAAGGGACUGCUG
- apparent Kd [3]: 332 nM
- apparent Kd [4]: 303 nM

Sequence: CCUCCACAUUAGGAUAUCGUCACACUAUUGUGACGAGAAGGAAUGACAUGAGGAUCACCCAUGUUAUCGUGAUG
- apparent Kd [1]: 19.4 nM
- apparent Kd [2]: 49.8 nM

Sequence: CCUCCCUGAGGAUAUCCACCCUCAUACAUGAGGAUCACCCAUGUUCAUCCGUGGCUACCCGGAGAAGGCAGCUCUC
- apparent Kd [1]: 44.9 nM
- apparent Kd [2]: 41.8 nM

Sequence: CCUCCGUAUUAGGAUAUCGUCCAGGAAACUGGACGAGAAGGAAUGACAUGAGGAUCACCCAUGUUAACGUGAUG
- apparent Kd [1]: 21.5 nM
- apparent Kd [2]: 50 nM

Sequence: CCUCGACAUGAGGAUCACCCAUGUAAGGAUAUGUUGACGAGCCAGAAAUGGCUGGUCAACAGAAGGUAUAUGUA
- apparent Kd [1]: 31.9 nM
- apparent Kd [2]: 121 nM

Sequence: CCUCGACAUGAGGAUCACCCAUGUCAGGAUAUUGUGUUUUUGGUUUUUUACCUUUAGGCAAGAAGGGAUGUGUG
- apparent Kd [1]: 16 nM
- apparent Kd [2]: 21.4 nM

Sequence: CCUCGACGGUAGGAUAUCGUCAAACUAUUGUGAUGAGAAGGACUGACAUGAGGAUCACCCAUGUUAACGUGAUA
- apparent Kd [1]: 20.2 nM
- apparent Kd [2]: 25.3 nM

Sequence: CCUCGCCCUCUUGCACAUGAGGAUCACCCAUGUUUUACGUACUAGGAUAUAGCUAUGUUCAAUCGUUAGAAGGAGUUCAUGGAU
- apparent Kd [1]: 110 nM
- apparent Kd [2]: 105 nM

Sequence: CCUGGAGGAAAACAGACGAAGUGGCCAGAAGGUGAAUGCCACAUGAGGAUCACCCAUGUUUCGAUCAAGGAUAUGGUUUCUCAC
- apparent Kd [3]: 329 nM
- apparent Kd [4]: 161 nM

Sequence: CCUUCACAUGAGGAUCACCCAUGUGAGGAUAUCCUGCGAGGAUCAAAAGAUCCUCGUGGGAGAAGGCACAUGGA
- apparent Kd [1]: 110 nM
- apparent Kd [2]: 180 nM

Sequence: CGAAAAUUUCAGAAGGACCGAUUCCACAUGAGGAUCACCCAUGUCGAUGGUAGGAUAUGGAGUUGUGGACAGGGCGGAUGUACC
- apparent Kd [3]: 72.1 nM
- apparent Kd [4]: 8.92 nM

Sequence: CGAAAUGAUAGAGGAUAUGUUUUACAUGAGGAUCACCCAUGUGUACAUGGAUUAAUAUAUAAGUAACAGAAGGCUAUUCAAUCG
- apparent Kd [1]: 18.6 nM
- apparent Kd [2]: 17.3 nM

Sequence: CGACCCUGAACGAAAUCAUGCAGUCAGGAUAUACAUGAGGAUCACCCAUGUGCGUACCAACUCGUGUAGAAGGGACUUUCAGGG
- apparent Kd [1]: 12.7 nM
- apparent Kd [2]: 33.2 nM

Sequence: CGACGAGUGGAGAAGGACUUUGACUAGUACAGGGUAGGAUAUCCACAUGAGGAUCACCCAUGUAGGAUACUUAUUGGGCCGCCU
- apparent Kd [1]: 10.3 nM
- apparent Kd [2]: 49 nM

Sequence: CGAGCCUAUGUAAGGAUAUCACGAUAAAACCAGCGUGAGAAGGUACAUGAGGAUCACCCAUGUUCACGACUGGC
- apparent Kd [1]: 13.9 nM
- apparent Kd [2]: 14.7 nM

Sequence: CGAGGUGGAGUGAGGAUAUCGUGUUCGAAAGAACGUGAGAAGGCACAUGAGGAUCACCCAUGUGAUUCUGCUCG
- apparent Kd [1]: 45.7 nM
- apparent Kd [2]: 270 nM

Sequence: CGAGUCAUAGCUCCUUAGCCAGCCAGAAGGGUCUACAUGAGGAUCACCCAUGUGGUCUCGAAGGGACAGGAUAUGGAGGGCGUA
- apparent Kd [1]: 5.39 nM
- apparent Kd [2]: 7.36 nM

Sequence: CGAUAACCACAGAAGGCCCGGGACAUGAGGAUCACCCAUGUAGAAAGUGGGAGGAUAUGUGUACGCGGCAUGCUGACCUCGUGA
- apparent Kd [3]: 210 nM
- apparent Kd [4]: 28.6 nM

Sequence: CGAUAGGACAGAGGAUAUACACAUGAGGAUCACCCAUGUGAUUACAACGCGAAAGCGCCAAACAUGUAGAAGGCUGUCCUAUCG
- apparent Kd [1]: 22.7 nM
- apparent Kd [2]: 12 nM

Sequence: CGAUAGGACAGAGGAUAUACACAUGAGGAUCACCCAUGUGAUUUCAACGCGAAAGCGCCAAACAUGUAGAAGGCUGUCCUAUCG
- apparent Kd [1]: 25.9 nM
- apparent Kd [2]: 16.4 nM

Sequence: CGAUAUAUGAAGGGCGAAAGCCCACAUGAGGAUCACCCAUGUAGAAGGCGGGCCGCAACGCGGCCCGAGGAUAUAUAAUAUACA
- apparent Kd [2]: 9.15 nM

Sequence: CGAUGAGGAGUGAGGAUAUCGUGUUCGAAAGAACGUGAGAAGGCACAUGAGGAUCACCCAUGUGAUCCUUAUCG
- apparent Kd [1]: 28.3 nM
- apparent Kd [2]: 67.9 nM

Sequence: CGAUGUUAUGUCAGGAUAUGCGUUGCGAAAGCAAUGCAGAAGGGACAUGAGGAUCACCCAUGUCCUAACCAUCG
- apparent Kd [1]: 12.3 nM
- apparent Kd [2]: 25.1 nM

Sequence: CGAUGUUGUGUCAGGAUAUGCGUUGCGAAAGCAAUGUAGAAGGGACAUGAGGAUCACCCAUGUUCUAACCAUCG
- apparent Kd [1]: 12.4 nM
- apparent Kd [2]: 15.8 nM

Sequence: CGCAAACUUGGGUUUAAUGGUGCAUAGGAUAUGCUUGUACAUGAGGAUCACCCAUGUACUAUUGUGCAGAAGGGUGCAUUUGCG
- apparent Kd [3]: 7.97 nM
- apparent Kd [4]: 5.77 nM

Sequence: CGCAGCGCAGGAUAUACAUGAGGAUCACCCAUGUACUGGCUCGGCACAGGGUCUCAAGGUAGAAGGGUGCAAAU
- apparent Kd [1]: 22.6 nM
- apparent Kd [2]: 23.1 nM

Sequence: CGCGAACAGGCUAACAUGAGGAUCACCCAUGUGGACUCAUGGUAGGAUAUCGGGAAGGAGGAAACCGAGAAGGGCCGGUGAGCC
- apparent Kd [3]: 498 nM
- apparent Kd [4]: 359 nM

Sequence: CGCUAAGAUGGGUCUAAUGGACCACAGGAUAUGCUUGUACAUGAGGAUCACCCAUGUAAUAUUGUGCAGAAGGGUGGAUUUGCG
- apparent Kd [3]: 18.9 nM
- apparent Kd [4]: 7.03 nM

Sequence: CGCUAAUAAUUAAUAUUAAUUGUACAGGAUAUGUUACAUGAGGAUCACCCAUGUAUUGGGUUUAAACAGAAGGGUAUAUUAGCG
- apparent Kd [1]: 191 nM
- apparent Kd [2]: 81.4 nM

Sequence: CGCUAUUAUGUAGGAUAUACAUUUUUUAUGUAUGUAGAAGGACAUGAGGAUCACCCAUGUAAAUAAAUUUUAAUUAUCAUAGCG
- apparent Kd [1]: 21.9 nM
- apparent Kd [2]: 18.3 nM

Sequence: CGCUGCCACGCAGGAUAUGCAUUGGAUUCCAAUGCAGAAGGGCGAUUACAUGAGGAUCACCCAUGUGUCGGCAGUGAAGAAGAG
- apparent Kd [3]: 590 nM
- apparent Kd [4]: 44.8 nM

Sequence: CGCUGUUGCGCAGGAUAUGCAUUGGAUUACAAUGCAGAAGGGCGAUUACAUGAGGAUCACCCAUGUGUAGACAGUGAAGAAGAG
- apparent Kd [3]: 300 nM
- apparent Kd [4]: 37.2 nM

Sequence: CGCUUUGUACAUGAGGAUCACCCAUGUUAAUAUGUGGUAGUCAGAAGGCAUUGUUUGAGAUAUUAUGAGGAUAUGAUUAGUCUG
- apparent Kd [3]: 73.2 nM
- apparent Kd [4]: 43.6 nM

Sequence: CGGAGACAUGAGGAUCACCCAUGUCGUCGUCACAGAGGAUAUGGGAGCGUCAGGGACGCAUCAGAAGGCUGAAAGC
- apparent Kd [3]: 32.5 nM
- apparent Kd [4]: 19.1 nM

Sequence: CGGAGGUCAGGAUAUGCAUGGCGGGACUUGCGUCGUGGCGUGCAGAAGGGACAUGAGGAUCACCCAUGUGGAGC
- apparent Kd [1]: 82.2 nM
- apparent Kd [2]: 145 nM

Sequence: CGGAUCAAUACAGGAUAUGGUGACGCACAUGAGGAUCACCCAUGUCCGCAGCGUGCUAAGCACGCCCAGAAGGGUAUUGAUUCG
- apparent Kd [3]: 738 nM
- apparent Kd [4]: 68.3 nM

Sequence: CGGAUUAUGUGAGGAUAUAAUCGUUUCCAUUGAUUAGAAGGCACAUGAGGAUCACCCAUGUGGCAUGUAAAGCCAUGUGACGCG
- apparent Kd [1]: 108 nM
- apparent Kd [2]: 109 nM

Sequence: CGGCCGCUACGCCGGCUCGACGCACAGGAUAUGCAGUUACAUGAGGAUCACCCAUGUGGCCAUGUGCAGAAGGGUGAUUCGCGA
- apparent Kd [3]: 135 nM
- apparent Kd [4]: 43.6 nM

Sequence: CGGCGCUGUCGAGAGGAUAUGCGGUGAUGGACAUGAGGAUCACCCAUGUUAGCGAUAGCAUCACGGUAGAAGGCUCUACGGCUUG
- apparent Kd [3]: 46.3 nM
- apparent Kd [4]: 15.5 nM

Sequence: CGGCGCUGUCGAGAGGAUAUGCGGUGAUGGACAUGAGGAUCACCCAUGUUAGCGAUAGCAUUACGGUAGAAGGCUCUAUAGUUGC
- apparent Kd [3]: 362 nM
- apparent Kd [4]: 93.2 nM

Sequence: CGGCUCGGAGAGGAUAUGCAGGCCAACGGCACUGCAGAAGGUUCAACAUGAGGAUCACCCAUGUGAUUUCAACU
- apparent Kd [1]: 23.6 nM
- apparent Kd [2]: 33.5 nM

Sequence: CGGGAAGUCGUAGGAUAUGGUGAUGUACAUGAGGAUCACCCAUGUCCGUCUUCUCUCACAAGAUGCCAGAAGGACGACCUCCGG
- apparent Kd [3]: 770 nM
- apparent Kd [4]: 97.8 nM

Sequence: CGGGAAGUCGUAGGAUAUGGUGAUGUACAUGAGGAUCACCCAUGUCCGUCUUCUCUCACAAGAUGCCAGAAGGGCGACUCCCGG
- apparent Kd [3]: 641 nM
- apparent Kd [4]: 317 nM

Sequence: CGGGAGUCAGGAUAUACGAACAUGUCGCCAGAUGUCAAGGUACAUGAGGAUCACCCAUGUAGAAGGGAGGAGAU
- apparent Kd [1]: 80.6 nM
- apparent Kd [2]: 72.7 nM

Sequence: CGGGCAAUGUCCGAGACAUGAGGAUCACCCAUGUUAGCAGCACAGGAUAUCAUGUUUUGUAAAGGUGAGAAGGGUGAUUGCAUC
- apparent Kd [3]: 273 nM
- apparent Kd [4]: 139 nM

Sequence: CGGGUCAACAUGAGGAUCACCCAUGUACUGCUAAUGCAGUCACAGGAUAUCUUCGGUAGAUUAGAAGAGAAGGGUGAUGCCCAG
- apparent Kd [3]: 136 nM
- apparent Kd [4]: 117 nM

Sequence: CGGUACACAGGAUAUAACGUCUGCAACAUGAGGAUCACCCAUGUUGUCCAAACGUUGCGGUUAGAAGGGUGGGCGC
- apparent Kd [1]: 30.7 nM
- apparent Kd [2]: 70.8 nM

Sequence: CGGUUAUAUCGAGGAUAUAAGUCUAGGACAUGAGGAUCACCCAUGUAUGUCUUAGAAGGCGAUAUAACCAGCCUGUUACAGGCA
- apparent Kd [3]: 29.3 nM
- apparent Kd [4]: 6.32 nM
